This note sets out measurements from ChEMBL document CHEMBL4312029, “Structure-activity relationship studies and in vitro and in vivo anticancer activity of novel 3-aroyl-1,4-diarylpyrroles against solid tumors and hematological malignancies” (Eur J Med Chem, 2020).

The target of one test is Tubulin. Kind of test: Inhibition of tubulin polymerization (unknown origin) incubated for 15 mins followed by GTP addition and measured for 20 mins by spectrophotometry. The format is protein-complex assay, Homo sapiens. The method, boiled down: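 Tubulin assembly assay with tubulin at 10 µM. IC50 for inhibition of polymerization; run in duplicate or triplicate.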
Another test has as its system MCF7. Description: Cytotoxicity against human MCF7 cells assessed as reduction in cell growth incubated for 96 hrs by MTT assay. The note with it: MCF7, 96 h. Format: functional, cell-based. The essentials: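 Growth inhibition of human breast carcinoma cells, reported as IC50; run in duplicate or triplicate.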
On the technique in general: Formazan colour is commonly taken as a measure of viable cells.

For the next test, the target named is Tubulin (Homo sapiens) (UniProt P68371+Q9H4B7+P0DPH7+P68366+Q13509+Q71U36+P04350+Q3ZCM7+P07437+P68363+Q9BQE3+Q6PEY2+Q13885+Q9BVA1+Q9BUF5). Kind of test: Inhibition of [3H]colchicine binding to tubulin (unknown origin) at 5 uM incubated for 10 mins by DEAE-cellulose filter method relative to control. The format is protein-complex assay.

As a reminder, the IC50 is the concentration that inhibits the measured activity by half. For the molecule `COc1cc(C(=O)c2cn(-c3ccccc3C)cc2-c2ccccc2)cc(OC)c1OC`, the IC50 against Tubulin was over 20000 nM; with MCF7, 2200 nM.
For orientation: inhibition means the change of the read-out against control, counted positive when it falls. A lower inhibition goes with little suppression. On to `COc1cccc(-n2cc(C(=O)c3cc(OC)c(OC)c(OC)c3)c(-c3ccccc3)c2)c1`, for which the IC50 was determined as 1600 nM on Tubulin and 500 nM in the test with MCF7. The same molecule yielded an inhibition on Tubulin (Homo sapiens) of 25%.
The like results for `COc1cc(C(=O)c2cn(-c3ccccc3)cc2-c2cccc(Cl)c2)cc(OC)c1OC` were, in that order, 2300 nM, 540 nM and 7.5%.
On the same counts, the results for `COc1cc(C(=O)c2cn(-c3ccc(N)cc3)cc2-c2ccccc2)cc(OC)c1OC` are 1600 nM, 35 nM and 67%.
Regarding `COc1cc(C(=O)c2cn(-c3ccc(C)cc3)cc2-c2cccc(N)c2)cc(OC)c1OC`, the IC50 against Tubulin was found to be 420 nM; in the test on MCF7 it was 53 nM. On Tubulin (Homo sapiens), this molecule showed an inhibition of 88%.
Turning to `COc1cc(C(=O)c2cn(-c3ccccc3)cc2-c2c(F)cc(F)cc2F)cc(OC)c1OC`, the IC50 turned out to be 510 nM against Tubulin and 180 nM in the test with MCF7. Also, the inhibition on Tubulin (Homo sapiens) is 27%.
As to `COc1cc(C(=O)c2cn(-c3ccc(F)cc3)cc2-c2ccccc2Cl)cc(OC)c1OC`, the IC50 amounted to 510 nM against Tubulin and 83 nM with MCF7. The inhibition at Tubulin (Homo sapiens) came to 65%.
On the same counts, the results for `COc1cc(C(=O)c2cn(-c3ccc(Br)cc3)cc2-c2ccccc2)cc(OC)c1OC` are 660 nM, 20 nM and 78%.
The like results for `COc1cc(C(=O)c2cn(-c3cccc(N)c3)cc2-c2cccc([N+](=O)[O-])c2)cc(OC)c1OC` were, in that order, 1700 nM, 510 nM and 32%.
For `COc1cc(C(=O)c2cn(-c3ccccc3)cc2-c2cccc(Br)c2)cc(OC)c1OC`, the IC50 was over 20000 nM at Tubulin and 950 nM in the test with MCF7.
Take `COc1cc(C(=O)c2cn(-c3ccccc3)cc2-c2ccccc2C)cc(OC)c1OC`: the IC50 against Tubulin came to 790 nM; with MCF7, 190 nM. In addition, on Tubulin (Homo sapiens), the inhibition came out at 18%.
Turning to `COc1cc(C(=O)c2cn(-c3ccc([N+](=O)[O-])cc3)cc2-c2ccccc2)cc(OC)c1OC`, the IC50 on Tubulin worked out at 3300 nM; in the test on MCF7, 4000 nM. Further, on Tubulin (Homo sapiens), the inhibition is 18%.
The like results for `COc1cc(C(=O)c2cn(-c3cccc(N)c3)cc2-c2ccc([N+](=O)[O-])cc2)cc(OC)c1OC` were, in that order, 780 nM, 110 nM and 41%.
The like results for `COc1cc(C(=O)c2cn(-c3cccc(F)c3)cc2-c2ccccc2[N+](=O)[O-])cc(OC)c1OC` were, in that order, 1100 nM, 190 nM and 41%.
The like results for `COc1cc(C(=O)c2cn(-c3cccc(N)c3)cc2-c2cccc(N)c2)cc(OC)c1OC` were, in that order, 880 nM, 60 nM and 70%.
As to `COc1cc(C(=O)c2cn(-c3ccc(C)cc3)cc2-c2ccc([N+](=O)[O-])cc2)cc(OC)c1OC`, the IC50 at Tubulin is 650 nM; with MCF7 it was 200 nM. In addition, on Tubulin (Homo sapiens), the inhibition is 34%.
On the same counts, the results for `COc1cc(C(=O)c2cn(-c3cccc(Cl)c3)cc2-c2ccccc2)cc(OC)c1OC` are 2100 nM, 150 nM and 37%.
Consider `COc1cc(C(=O)c2cn(-c3ccccc3)cc2-c2ccc(Cl)cc2)cc(OC)c1OC`, for which the figures for the half-inhibitory concentration (IC50) against Tubulin and with MCF7 were 1200 nM and 290 nM, respectively. This molecule also yielded an inhibition on Tubulin (Homo sapiens) of 23%.
On the same counts, the results for `COc1cc(C(=O)c2cn(-c3ccccc3)cc2-c2ccc(Br)cc2)cc(OC)c1OC` are 770 nM, 340 nM and 14%.
Take `COc1ccc(Br)cc1-c1cn(-c2ccccc2)cc1C(=O)c1cc(OC)c(OC)c(OC)c1`: the IC50 is over 20000 nM at Tubulin and 2200 nM with MCF7.
Take `COc1cc(C(=O)c2cn(-c3ccccc3)cc2-c2cc(F)ccc2F)cc(OC)c1OC`: the IC50 on Tubulin was 1300 nM; with MCF7, 230 nM. Further, the inhibition at Tubulin (Homo sapiens) was determined as 24%.
`COc1cc(C(=O)c2cn(-c3ccc(N)cc3)cc2-c2cccc([N+](=O)[O-])c2)cc(OC)c1OC`: the IC50 against Tubulin was 3800 nM; with MCF7, 260 nM. Besides, on Tubulin (Homo sapiens), the inhibition was 18%.
In the case of `COc1cc(C(=O)c2cn(-c3ccc(C)cc3)cc2-c2cccc([N+](=O)[O-])c2)cc(OC)c1OC`, the values for the IC50 against Tubulin and in the test with MCF7 were 710 nM and 210 nM, respectively. For the same molecule, at Tubulin (Homo sapiens), the inhibition worked out at 36%.
As for `COc1cc(C(=O)c2cn(-c3ccccc3Cl)cc2-c2ccccc2)cc(OC)c1OC`, the IC50 was over 20000 nM on Tubulin and 1800 nM in the test with MCF7.
`COc1cc(C(=O)c2cn(-c3ccc(C)cc3)cc2-c2ccccc2[N+](=O)[O-])cc(OC)c1OC`: the figures for the IC50 against Tubulin and in the test on MCF7 were 610 nM and 65 nM, respectively. This molecule registered an inhibition at Tubulin (Homo sapiens) of 71%.
As to `COc1cc(C(=O)c2cn(-c3cccc(C)c3)cc2-c2cccc([N+](=O)[O-])c2)cc(OC)c1OC`, the IC50 was over 20000 nM against Tubulin and 880 nM in the test with MCF7. At Tubulin (Homo sapiens), this molecule displayed an inhibition of 4.2%.
Consider `COc1cc(C(=O)c2cn(-c3ccccc3)cc2-c2ccccc2[N+](=O)[O-])cc(OC)c1OC`, for which the IC50 was determined as 730 nM against Tubulin and 49 nM in the test with MCF7. The inhibition on Tubulin (Homo sapiens) came to 61%.
On the same counts, the results for `COc1cc(C(=O)c2cn(-c3cccc([N+](=O)[O-])c3)cc2-c2ccccc2)cc(OC)c1OC` are over 20000 nM, 550 nM and 12%.
The like results for `COc1cc(C(=O)c2cn(-c3ccc(C)cc3)cc2-c2ccc(N)cc2)cc(OC)c1OC` were, in that order, 360 nM, 6 nM and 95%.
The like results for `COc1cc(C(=O)c2cn(-c3ccccc3)cc2-c2ccccc2Br)cc(OC)c1OC` were, in that order, 670 nM, 190 nM and 39%.
Take `COc1cc(C(=O)c2cn(-c3ccc(F)cc3)cc2-c2cccc(N)c2)cc(OC)c1OC`: the values for the IC50 at Tubulin and in the test on MCF7 were 410 nM and 53 nM, respectively. The inhibition at Tubulin (Homo sapiens) turned out to be 68%.
On the same counts, the results for `COc1cc(C(=O)c2cn(-c3ccccc3)cc2-c2ccccc2Cl)cc(OC)c1OC` are 630 nM, 76 nM and 50%.
On to `COc1cc(C(=O)c2cn(-c3ccccc3)cc2/C=C/c2ccccc2)cc(OC)c1OC`, for which the IC50 was over 20000 nM on Tubulin and 2200 nM in the test on MCF7.
On the same counts, the results for `COc1cc(C(=O)c2cn(-c3ccccc3N)cc2-c2ccccc2)cc(OC)c1OC` are over 20000 nM and 3800 nM.
Regarding `COc1cc(C(=O)c2cn(-c3ccc(Cl)cc3)cc2-c2ccccc2)cc(OC)c1OC`, the IC50 came to 1700 nM on Tubulin and 140 nM in the test on MCF7. The molecule further returned an inhibition at Tubulin (Homo sapiens) of 42%.
As to `COc1cc(C(=O)c2cn(-c3ccccc3)cc2-c2ccc(N)cc2)cc(OC)c1OC`, the IC50 on Tubulin turned out to be 1200 nM; in the test on MCF7, 9 nM.
The like results for `COc1cc(C(=O)c2cn(-c3ccccc3)cc2-c2ccc([N+](=O)[O-])cc2)cc(OC)c1OC` were, in that order, over 20000 nM and 590 nM.
On the same counts, the results for `COc1cc(C(=O)c2cn(-c3ccccc3[N+](=O)[O-])cc2-c2ccccc2)cc(OC)c1OC` are over 20000 nM and 5000 nM.
